# Tests used:
# Type in all cases: ADME, organism-based
# Mus musculus [1] = test: The biodistribution time for compound radioactivity after concomitant administration of [131 I ]L-HML-NGA and compound in mice. It is expressed as percent injected dose per gram of blood tissue after 30 minutes; conditions: in vivo, 0.5 h
# Method in brief: (§1)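 Six-week-old male ddY mice received an intravenous injection of a 1:1 mix of the 131I- and 125I-labelled galactosyl-neoglycoalbumin conjugates, each diluted to 90 µg/mL protein in 0.1 M PBS pH 6.0, at 9 µg radioiodinated NGA per mouse. Groups of five were killed at 5, 15 and 30 min, 1 and 3 h. Organs were excised, weighed and well-counted, giving %ID/organ (blood %ID/g) as mean (SD).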
# Mus musculus [2] = test: The biodistribution time for compound radioactivity after concomitant administration of [131 I ]L-HML-NGA and compound in mice. It is expressed as percent injected dose per gram of blood tissue after 3 hours; conditions: in vivo; method in brief: as §1
# Mus musculus [3] = test: The biodistribution time for compound radioactivity after concomitant administration of [[131 I ]L-HML-NGA and compound in mice. It is expressed as percent injected dose per kidney after 15 minutes; conditions: in vivo, 0.25 h; method in brief: as §1
# [4] = Cumulative radioactivity exerted by compound in the feces at 24 hour postinjection of [131 I ]L-HML-NGA and compound.; conditions: in vivo
# Method in brief: (§2)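 Mice received one i.v. co-injection of the dual-isotope NGA mixture, 9 µg of each radioiodinated protein, and were housed in metabolic cages for 24 h. Cumulative urine and feces were collected and counted. Values are % injected dose, mean (SD) of five animals, with a Student's paired t-test between the two co-administered conjugates.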
# Mus musculus [5] = test: The biodistribution time for compound radioactivity after concomitant administration of [131 I ]L-HML-NGA and compound in mice. It is expressed as percent injected dose per intestine after 1 hour; conditions: in vivo; method in brief: as §1
# Mus musculus [6] = test: The biodistribution time for compound radioactivity after concomitant administration of [131 I ]L-HML-NGA and compound in mice. It is expressed as percent injected dose per stomach after 3 hours; conditions: in vivo; method in brief: as §1
# Homo sapiens [7] = species on record: Homo sapiens; test: The percent protein-bound radioactivity in NGAfractions following incubation of radioiodinated compound in human serum after 6 hours; conditions: in vitro
# Method in brief: (§3)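 Conjugates were diluted to 0.5 mg/mL in 0.1 M PBS pH 6.0, and 20 µL was added to 230 µL of freshly prepared human serum. Samples were incubated at 37 °C and taken at 1, 3, 6 or 24 h. Protein-bound fraction (Rf 0) was separated from small metabolites (Rf 0.6-0.9) by paper chromatography in methanol-water 4:1. Protein-bound radioactivity was divided by the initial radiochemical purity. Values are mean (SD).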
# Mus musculus [8] = test: The biodistribution time for compound radioactivity after concomitant administration of [131 I ]L-HML-NGA and compound in mice. It is expressed as percent injected dose per stomach after 5 minutes; conditions: in vivo; method in brief: as §1
# [9] = Cumulative radioactivity exerted by compound in the urine at 24 hour postinjection of [131 I ]L-HML-NGA and compound; conditions: in vivo; method in brief: as §2
# Mus musculus [10] = test: The biodistribution time for compound radioactivity after concomitant administration of [131 I ]L-HML-NGA and compound in mice. It is expressed as percent injected dose per liver after 15 minutes; conditions: in vivo, 0.25 h; method in brief: as §1
# Mus musculus [11] = test: The biodistribution time for compound radioactivity after concomitant administration of [131 I ]L-HML-NGA and compound in mice. It is expressed as percent injected dose per liver after 30 minutes; conditions: in vivo, 0.5 h; method in brief: as §1
# Mus musculus [12] = test: The biodistribution time for compound radioactivity after concomitant administration of [[131 I ]L-HML-NGA and compound in mice. It is expressed as percent injected dose per kidney after 1 hour; conditions: in vivo; method in brief: as §1
# Homo sapiens [13] = species on record: Homo sapiens; test: The percent protein-bound radioactivity in NGAfractions following incubation of radioiodinated compound in human serum after 1 hour; method in brief: as §3
# Mus musculus [14] = test: The biodistribution time for compound radioactivity after concomitant administration of [131 I ]L-HML-NGA and compound in mice. It is expressed as percent injected dose per gram of blood tissue after 5 minutes; conditions: in vivo; method in brief: as §1
# Mus musculus [15] = test: The biodistribution time for compound radioactivity after concomitant administration of [[131 I ]L-HML-NGA and compound in mice. It is expressed as percent injected dose per kidney after 30 minutes; conditions: in vivo, 0.5 h; method in brief: as §1
# Mus musculus [16] = test: The biodistribution time for compound radioactivity after concomitant administration of [131 I ]L-HML-NGA and compound in mice. It is expressed as percent injected dose per neck after 15 minutes; conditions: in vivo, 0.25 h; method in brief: as §1
# Mus musculus [17] = test: The biodistribution time for compound radioactivity after concomitant administration of [131 I ]L-HML-NGA and compound in mice. It is expressed as percent injected dose per intestine after 15 minutes; conditions: in vivo, 0.25 h; method in brief: as §1
# Mus musculus [18] = test: The biodistribution time for compound radioactivity after concomitant administration of [131 I ]L-HML-NGA and compound in mice. It is expressed as percent injected dose per neck after 5 minutes; conditions: in vivo; method in brief: as §1
# Mus musculus [19] = test: The biodistribution time for compound radioactivity after concomitant administration of [131 I ]L-HML-NGA and compound in mice. It is expressed as percent injected dose per intestine after 3 hours; conditions: in vivo; method in brief: as §1
# Mus musculus [20] = test: The biodistribution time for compound radioactivity after concomitant administration of [[131 I ]L-HML-NGA and compound in mice. It is expressed as percent injected dose per kidney after 5 minutes; conditions: in vivo; method in brief: as §1
# Mus musculus [21] = test: The biodistribution time for compound radioactivity after concomitant administration of [131 I ]L-HML-NGA and compound in mice. It is expressed as percent injected dose per neck after 1 hour; conditions: in vivo; method in brief: as §1
# Mus musculus [22] = test: The biodistribution time for compound radioactivity after concomitant administration of [131 I ]L-HML-NGA and compound in mice. It is expressed as percent injected dose per stomach after 15 minutes; conditions: in vivo, 0.25 h; method in brief: as §1
# Mus musculus [23] = test: The biodistribution time for compound radioactivity after concomitant administration of [[131 I ]L-HML-NGA and compound in mice. It is expressed as percent injected dose per kidney after 3 hours; conditions: in vivo; method in brief: as §1
# Mus musculus [24] = test: The biodistribution time for compound radioactivity after concomitant administration of [131 I ]L-HML-NGA and compound in mice. It is expressed as percent injected dose per stomach after 30 minutes; conditions: in vivo, 0.5 h; method in brief: as §1
# Mus musculus [25] = test: The biodistribution time for compound radioactivity after concomitant administration of [131 I ]L-HML-NGA and [compound in mice. It is expressed as percent injected dose per stomach after 1 hour; conditions: in vivo; method in brief: as §1
# Mus musculus [26] = test: The biodistribution time for compound radioactivity after concomitant administration of [131 I ]L-HML-NGA and compound in mice. It is expressed as percent injected dose per liver after 1 hour; conditions: in vivo; method in brief: as §1
# Homo sapiens [27] = species on record: Homo sapiens; test: The percent protein-bound radioactivity in NGAfractions following incubation of radioiodinated compound in human serum after 24 hours; method in brief: as §3
# Mus musculus [28] = test: The biodistribution time for compound radioactivity after concomitant administration of [131 I ]L-HML-NGA and compound in mice. It is expressed as percent injected dose per gram of blood tissue after 1 hour; conditions: in vivo; method in brief: as §1
# Mus musculus [29] = test: The biodistribution time for compound radioactivity after concomitant administration of [131 I ]L-HML-NGA and compound in mice. It is expressed as percent injected dose per liver after 3 hours; conditions: in vivo; method in brief: as §1
# Homo sapiens [30] = species on record: Homo sapiens; test: The percent protein-bound radioactivity in NGAfractions following incubation of radioiodinated compound in human serum after 3 hours; method in brief: as §3
# Mus musculus [31] = test: The biodistribution time for compound radioactivity after concomitant administration of [131 I ]L-HML-NGA and compound in mice. It is expressed as percent injected dose per gram of blood tissue after 15 minutes; conditions: in vivo, 0.25 h; method in brief: as §1
# Mus musculus [32] = test: The biodistribution time for compound radioactivity after concomitant administration of [131 I ]L-HML-NGA and compound in mice. It is expressed as percent injected dose per neck. Values are mean(SD) of five animals for each experiment after 3 hours; conditions: in vivo; method in brief: as §1
# Mus musculus [33] = test: The biodistribution time for compound radioactivity after concomitant administration of [131 I ]L-HML-NGA and compound in mice. It is expressed as percent injected dose per neck after 30 minutes; conditions: in vivo, 0.5 h; method in brief: as §1
# Mus musculus [34] = test: The biodistribution time for compound radioactivity after concomitant administration of [131 I ]L-HML-NGA and compound in mice. It is expressed as percent injected dose per liver after 5 minutes; conditions: in vivo; method in brief: as §1
# Mus musculus [35] = test: The biodistribution time for compound radioactivity after concomitant administration of [131 I ]L-HML-NGA and compound in mice. It is expressed as percent injected dose per intestine after 30 minutes; conditions: in vivo, 0.5 h; method in brief: as §1
# Mus musculus [36] = test: The biodistribution time for compound radioactivity after concomitant administration of [131 I ]L-HML-NGA and compound in mice. It is expressed as percent injected dose per intestine after 5 minutes; conditions: in vivo; method in brief: as §1
# Mus musculus [37] = test: The biodistribution time for compound radioactivity after concomitant administration of [131 I ]L-HML-NGA and compound in mice. It is expressed as percent injected dose per neck after 3 hours; conditions: in vivo; method in brief: as §1
Radioactivity (Mus musculus [1]),Radioactivity (Mus musculus [2]),Radioactivity (Mus musculus [3]),Radioactivity [4],Radioactivity (Mus musculus [5]),Radioactivity (Mus musculus [6]),Radioactivity (Homo sapiens [7]),Radioactivity (Mus musculus [8]),Radioactivity [9],Radioactivity (Mus musculus [10]),Radioactivity (Mus musculus [11]),Radioactivity (Mus musculus [12]),Radioactivity (Homo sapiens [13]),Radioactivity (Mus musculus [14]),Radioactivity (Mus musculus [15]),Radioactivity (Mus musculus [16]),Radioactivity (Mus musculus [17]),Radioactivity (Mus musculus [18]),Radioactivity (Mus musculus [19]),Radioactivity (Mus musculus [20]),Compound,other results
1.7%,0.41%,4.38%,4.03%,5.17%,0.35%,99.5%,0.24%,78.26%,55.86%,18.1%,1.04%,99.88%,1.17%,4.64%,0.25%,2.26%,0.11%,4.96%,0.33%,N=C(CCCSC1CC(=O)N(CCCC[C@H](NC(=O)CNC(=O)c2cccc([125I])c2)C(=O)O)C1=O)NC(=O)[C@@H](N)CCCCN (some centres not stated),Radioactivity (Mus musculus [21]): 0.07%; Radioactivity (Mus musculus [22]): 0.5%; Radioactivity (Mus musculus [23]): 0.22%; Radioactivity (Mus musculus [24]): 0.36%; Radioactivity (Mus musculus [25]): 0.42%; Radioactivity (Mus musculus [26]): 5.92%; Radioactivity (Homo sapiens [27]): 97.85%; Radioactivity (Mus musculus [28]): 0.73%; Radioactivity (Mus musculus [29]): 3%; Radioactivity (Homo sapiens [30]): 99.4%; Radioactivity (Mus musculus [31]): 2.76%; Radioactivity (Mus musculus [32]): 0.03%; Radioactivity (Mus musculus [33]): 0.19%; Radioactivity (Mus musculus [34]): 93.67%; Radioactivity (Mus musculus [35]): 4.79%; Radioactivity (Mus musculus [36]): 0.43%
0.64%,0.23%,1.62%,58.83%,55.62%,1.48%,98.56%,0.24%,25.5%,77.12%,34.19%,0.77%,100.07%,0.76%,1.72%,0.06%,7.17%,0.06%,59.36%,0.8%,N[C@@H](CS)C(=O)SC1CC(=O)N(CCCCCNC(=O)CNC(=O)c2cccc([125I])c2)C1=O (some centres not stated),Radioactivity (Mus musculus [37]): 0.04%; Radioactivity (Mus musculus [21]): 0.04%; Radioactivity (Mus musculus [22]): 0.46%; Radioactivity (Mus musculus [23]): 0.38%; Radioactivity (Mus musculus [24]): 0.54%; Radioactivity (Mus musculus [25]): 0.61%; Radioactivity (Mus musculus [26]): 10.12%; Radioactivity (Homo sapiens [27]): 97.26%; Radioactivity (Mus musculus [28]): 0.32%; Radioactivity (Mus musculus [29]): 5.72%; Radioactivity (Homo sapiens [30]): 99.12%; Radioactivity (Mus musculus [31]): 0.68%; Radioactivity (Mus musculus [33]): 0.07%; Radioactivity (Mus musculus [34]): 93.75%; Radioactivity (Mus musculus [35]): 33.84%; Radioactivity (Mus musculus [36]): 0.71%

# Reference: ChEMBL document CHEMBL1130118, “A novel radioiodination reagent for protein radiopharmaceuticals with L-lysine as a plasma-stable metabolizable linkage to liberate m-iodohippuric acid after lysosomal proteolysis” (J Med Chem, 1997)
